Assay [1] relates to HCT-116. Nature of the assay: Antiproliferative activity against human HCT116 cells after 24 hrs by MTT assay. The conditions noted are these: HCT-116, 24 h. The assay is classed as functional, cell-based. The essentials: (§1)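 1×10^4 cells/well seeded in DMEM with 10% FBS and antibiotic-antimycotic, grown 24 h at 37 °C under 5% CO2. Compounds diluted in phenol red-free DMEM with 2% FBS and given for 24 h, with vehicle control. MTT (5 mg/mL, 20 µL) added for 3 h. Formazan dissolved in DMSO, absorbance read at 570 nm. IC50 is the concentration giving 50% growth inhibition.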
For orientation: Formazan colour is commonly taken as a measure of viable cells.

In assay [2] the test system is HCT-116. Nature of the assay: Induction of cell cycle arrest in human HCT116 cells assessed as accumulation at subG1 phase at IC50 concentration measured after 24 hrs by propidium iodide staining based flow cytometry. The assay is classed as functional. The essentials:
(§2)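 1×10^6 cells seeded in six-well plates and treated 24 h. Floating and trypsinized adherent cells pooled and fixed in 70% ethanol. Cells washed in PBS, then stained 30 min at room temperature in the dark with 30 µg/mL propidium iodide in PBS containing RNase A. DNA content measured by flow cytometry.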
(In general: A flow cytometer gives signals particle by particle.)

For assay [3], the system named is MDA-MB-231. Nature of the assay: Antiproliferative activity against human MDA-MB-231 cells after 24 hrs by MTT assay. The assay is classed as functional, cell-based. To be noted: MDA-MB-231, 24 h. The essentials:
as §1

Assay [4] has as its system U-937. Nature of the assay: Antiproliferative activity against human U937 cells after 24 hrs by MTT assay. The assay is classed as functional, cell-based. To be noted: U-937, 24 h. The essentials:
as §1

In assay [5] the test system is MDA-MB-231. Nature of the assay: Induction of cell cycle arrest in human MDA-MB-231 cells assessed as accumulation at subG1 phase at IC50 concentration measured after 24 hrs by propidium iodide staining based flow cytometry. In kind it is functional. The essentials:
as §2

In assay [6] the test system is MCF7. Nature of the assay: Induction of cell cycle arrest in human MCF7 cells assessed as accumulation at subG1 phase at IC50 concentration measured after 24 hrs by propidium iodide staining based flow cytometry. The assay is classed as functional. Summed up: as §2
In assay [7] the test system is PC-3. Nature of the assay: Antiproliferative activity against human PC3 cells after 24 hrs by MTT assay. To be noted: PC-3, 24 h. In kind it is functional, cell-based. The essentials: as §1
Assay [8] relates to U-937. Nature of the assay: Induction of cell cycle arrest in human U937 cells assessed as accumulation at subG1 phase at IC50 concentration measured after 24 hrs by propidium iodide staining based flow cytometry. In kind it is functional. The essentials: as §2
Assay [9] relates to MCF7. Nature of the assay: Antiproliferative activity against human MCF7 cells after 24 hrs by MTT assay. The assay is classed as functional, cell-based. The conditions noted are these: MCF7, 24 h. Summed up: as §1
The subject of the next assay is HEK293. Nature of the assay: Cytotoxicity against human HEK293 cells after 24 hrs by MTT assay. The assay is classed as cell-based. To be noted: HEK293, 24 h. Summed up: as §1
Assay [10] relates to MDA-MB-231. Nature of the assay: Induction of reactive oxygen species production in human MDA-MB-231 cells after 24 hrs by DCFH-DA dye based flow cytometry. The assay is classed as functional, cell-based. Summed up:
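MDA-MB-231 cells (1×10^6) seeded 24 h in six-well plates, then treated 24 h. Cells harvested, washed in PBS and fixed in absolute methanol. Cells resuspended in PBS with 15 µg/mL DCFH-DA for 30 min in the dark, then pelleted, taken up in PBS, and fluorescence read by flow cytometry.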

Assay [11] concerns PC-3. Nature of the assay: Induction of cell cycle arrest in human PC3 cells assessed as accumulation at subG1 phase at IC50 concentration measured after 24 hrs by propidium iodide staining based flow cytometry. In kind it is functional. The essentials:
as §2

Assay [12] deals with MDA-MB-231. Nature of the assay: Induction of apoptosis in human MDA-MB-231 cells assessed as late apoptotic cells compound treated 1 hr post 10 mM ROS inhibitor NAC addition measured after 24 hrs by Annexin-V/PI staining based flow cytometry (reference value: 2.91%). The assay is classed as functional.
Assay [13] deals with MDA-MB-231. Nature of the assay: Induction of apoptosis in human MDA-MB-231 cells assessed as viable cells at 22 uM measured after 24 hrs by Annexin-V/PI staining based flow cytometry (reference value: 71.87%). In kind it is functional. The conditions noted are these: MDA-MB-231, 24 h, read-out: Activity. Summed up: (§3)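 MDA-MB-231 cells (1×10^6) seeded in six-well plates, grown overnight, then exposed 24 h to 11 or 22 µM. Cells trypsinized, washed in PBS, stained with Annexin-V-FITC and propidium iodide using a kit, and analysed by flow cytometry. Compared with untreated vehicle control.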

The test system of assay [14] is MDA-MB-231. Nature of the assay: Induction of apoptosis in human MDA-MB-231 cells assessed as late apoptotic cells at 22 uM measured after 24 hrs by Annexin-V/PI staining based flow cytometry (reference value: 6.11%). In kind it is functional. The essentials:
as §3

Assay [15] deals with MDA-MB-231. Nature of the assay: Induction of apoptosis in human MDA-MB-231 cells assessed as necrotic cells measured compound treated 1 hr post 10 mM ROS inhibitor NAC addition measured after 24 hrs by Annexin-V/PI staining based flow cytometry (reference value: 0.84%). The assay is classed as functional.
Assay [16] has as its system MDA-MB-231. Nature of the assay: Induction of apoptosis in human MDA-MB-231 cells assessed as early apoptotic cells measured after 24 hrs by Annexin-V/PI staining based flow cytometry (reference value: 11.31%). In kind it is functional.
Assay [17] concerns MDA-MB-231. Nature of the assay: Induction of apoptosis in human MDA-MB-231 cells assessed as necrotic cells measured after 24 hrs by Annexin-V/PI staining based flow cytometry (reference value: 0.84%). The assay is classed as functional.
For assay [18], the system named is MDA-MB-231. Nature of the assay: Effect on phosphorylated p38 level in human MDA-MB-231 cells at 11 uM after 24 hrs by western blot analysis pretreated with ROS inhibitor NAC. The assay is classed as functional, cell-based. Summed up: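 MDA-MB-231 cells pretreated with NAC, then exposed to compound at 11 µM for 24 h. Lysates in RIPA quantified by Bradford. 40 µg protein resolved by SDS-PAGE and blotted to PVDF. Membranes blocked with 1% BSA, probed overnight at 4 °C for phospho-p38 and p38, then with HRP secondary.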

Assay [19] has as its system MDA-MB-231. Nature of the assay: Induction of apoptosis in human MDA-MB-231 cells assessed as early apoptotic cells compound treated 1 hr post 10 mM ROS inhibitor NAC addition measured after 24 hrs by Annexin-V/PI staining based flow cytometry (reference value: 11.31%). The assay is classed as functional.
The subject of assay [20] is MDA-MB-231. Nature of the assay: Induction of apoptosis in human MDA-MB-231 cells assessed as viable cells measured after 24 hrs by Annexin-V/PI staining based flow cytometry (reference value: 84.94%). In kind it is functional.
For assay [21], the system named is MDA-MB-231. Nature of the assay: Induction of apoptosis in human MDA-MB-231 cells assessed as viable cells compound treated 1 hr post 10 mM ROS inhibitor NAC addition measured after 24 hrs by Annexin-V/PI staining based flow cytometry (reference value: 84.94%). In kind it is functional.
The test system of assay [22] is MDA-MB-231. Nature of the assay: Increase in phosphorylated p38 level in human MDA-MB-231 cells after 24 hrs by western blot analysis. In kind it is functional, cell-based. The essentials: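 MDA-MB-231 cells (1×10^6) seeded 24 h, then treated 24 h at 11 and 22 µM. Cells lysed in ice-cold RIPA and protein measured by Bradford. 40 µg protein run on SDS-PAGE and transferred to PVDF. Membranes blocked with 1% BSA, probed overnight at 4 °C for p-p38 and total p38, then with HRP secondary for 2 h.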
(In western blotting, separated proteins are transferred to a membrane and probed.)

Assay [23] deals with MDA-MB-231. Nature of the assay: Induction of apoptosis in human MDA-MB-231 cells assessed as necrotic cells at 22 uM measured after 24 hrs by Annexin-V/PI staining based flow cytometry (reference value: 2.24%). In kind it is functional. The essentials:
as §3

Assay [24] concerns MDA-MB-231. Nature of the assay: Induction of apoptosis in human MDA-MB-231 cells assessed as late apoptotic cells measured after 24 hrs by Annexin-V/PI staining based flow cytometry (reference value: 2.91%). In kind it is functional.
Assay [25] relates to MDA-MB-231. Nature of the assay: Induction of apoptosis in human MDA-MB-231 cells assessed as early apoptotic cells at 11 uM measured after 24 hrs by Annexin-V/PI staining based flow cytometry (reference value: 19.77%). In kind it is functional. Summed up:
as §3

Assay [26] relates to MDA-MB-231. Nature of the assay: Induction of apoptosis in human MDA-MB-231 cells assessed as late apoptotic cells at 11 uM measured after 24 hrs by Annexin-V/PI staining based flow cytometry (reference value: 6.11%). In kind it is functional. The essentials: as §3
Assay [27] deals with MDA-MB-231. Nature of the assay: Induction of apoptosis in human MDA-MB-231 cells assessed as early apoptotic cells at 22 uM measured after 24 hrs by Annexin-V/PI staining based flow cytometry (reference value: 19.77%). In kind it is functional. The essentials: as §3
Assay [28] relates to MDA-MB-231. Nature of the assay: Induction of apoptosis in human MDA-MB-231 cells assessed as viable cells at 11 uM measured after 24 hrs by Annexin-V/PI staining based flow cytometry (reference value: 71.87%). The conditions noted are these: MDA-MB-231, 24 h, read-out: Activity. In kind it is functional. Summed up:
as §3

The test system of assay [29] is MDA-MB-231. Nature of the assay: Induction of apoptosis in human MDA-MB-231 cells assessed as necrotic cells at 11 uM measured after 24 hrs by Annexin-V/PI staining based flow cytometry (reference value: 2.24%). In kind it is functional. The essentials: as §3

In general, IC50 refers to the concentration that gives 50% inhibition. High values mean lower potency, low ones higher potency.

Molecules are shown by their SMILES. Active and inactive are the calls of the source. No cut-off for these calls is given here.

Turning to `COC1=C(OC)C(O)(CCn2cc(-c3ccccc3)nn2)NC1=O` (centres undefined), the IC50 worked out at 46.3 µM in the assay with HCT-116 [1]; 18.3 µM with MDA-MB-231 [3]; 20.3 µM in the assay with U-937 [4]; 35.3 µM in the assay on PC-3 [7]; 22.6 µM in the assay on MCF7 [9]; 62 µM with HEK293. In addition, the outcome in the assay on HCT-116 [2], with MDA-MB-231 [5], in the assay on MCF7 [6], with U-937 [8], in the assay with MDA-MB-231 [10] and with PC-3 [11] was Active.

As for `COC1=C(OC)C(O)(CCn2cc(-c3ccc(C(C)(C)C)cc3)nn2)NC1=O` (centres undefined), the Activity was 3.61% in the assay with MDA-MB-231 [12]; 6.95% with MDA-MB-231 [14]; 1.112% in the assay on MDA-MB-231 [15]; 32.05% in the assay with MDA-MB-231 [16]; 0.76% with MDA-MB-231 [17]; 13.91% with MDA-MB-231 [19]. In addition, the Activity is 56.21% with MDA-MB-231 [20]; 81.36% in the assay with MDA-MB-231 [21]; “Dose-dependent effect” with MDA-MB-231 [22]; 2.35% with MDA-MB-231 [23]; 10.98% in the assay with MDA-MB-231 [24]; 27.35% in the assay on MDA-MB-231 [25]. Further, the values for the Activity in the assay with MDA-MB-231 [26], in the assay with MDA-MB-231 [27] and with MDA-MB-231 [29] were 3.38%, 41.92% and 1.48%, respectively. Further, the IC50 with HCT-116 [1] is 50.3 µM; with MDA-MB-231 [3], 11.3 µM; in the assay on U-937 [4] it was above 100 µM; with PC-3 [7], 30.4 µM; in the assay with MCF7 [9], above 100 µM; in the assay on HEK293, 62 µM. In addition, in the assay with MDA-MB-231 [13], the viability at 22 µM came out at 48.8%. The outcome in the assay on HCT-116 [2], in the assay on MDA-MB-231 [5], in the assay with MCF7 [6], with U-937 [8], in the assay on MDA-MB-231 [10] and in the assay with PC-3 [11] was Active. Moreover, in the assay on MDA-MB-231 [18], the outcome was inactive. Moreover, in the assay with MDA-MB-231 [28], the viability at 11 µM is 67.8%.

For the compound `O=C1NC(O)(CCn2cc(-c3ccccc3)nn2)C(OCc2ccccc2)=C1OCc1ccccc1` (centres undefined), the IC50 in the assay on HCT-116 [1] is 53.4 µM; in the assay on MDA-MB-231 [3], 21.1 µM; in the assay with U-937 [4], 21.5 µM; with PC-3 [7] it was above 100 µM; in the assay on MCF7 [9], 20.5 µM; with HEK293, above 100 µM. Also, the result with HCT-116 [2], with MDA-MB-231 [5], in the assay with MCF7 [6], in the assay with U-937 [8], with MDA-MB-231 [10] and with PC-3 [11] was Active.
